Experimental data: ChEMBL document CHEMBL4680079, “Discovery of a Quinoline-4-carboxamide Derivative with a Novel Mechanism of Action, Multistage Antimalarial Activity, and Potent in Vivo Efficacy” (J Med Chem, 2016)
Active and inactive are the calls of the source. The calls are words filed in the database; no cut-off is given here.

How the values were obtained:
[1] = Tmax in Sprague-Dawley rat at 5 mg/kg, po administered via gavage by UPLC-MS/MS analysis; assay type: ADME, organism-based; conditions: in vivo
In short: (§1)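 Male Sprague Dawley rats (n=3) gavaged with a solution at 5 mg free base/kg (10 mL/kg; 0.5% w/v HPMC, 0.4% v/v Tween 80, 0.5% v/v benzyl alcohol). Blood sampled at 5, 15, 30 min and 1, 2, 4, 6, 8, 24, 30, 48 h, diluted with two volumes water, analysed by UPLC-MS/MS.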

[2] = Intrinsic clearance in Sprague-Dawley rat liver microsomes at 0.5 uM in presence of NADPH incubated upto 30 mins by UPLC-MS/MS analysis; assay type: ADME, Microsome; conditions: 0.5 h
In short: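 Compound at 0.5 μM incubated with female CD1 mouse, male Sprague-Dawley rat or pooled human liver microsomes (0.5 mg/mL, 50 mM potassium phosphate, pH 7.4). Reaction started with excess NADPH. Samples taken at 0-30 min, quenched in acetonitrile, analysed by UPLC-MS/MS. Verapamil used as control, single time course.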

Plasmodium berghei [3] = experiment: Antiplasmodial activity against Plasmodium berghei ANKA infected in NMRI mouse assessed as survival days at 30 mg/kg, po QD for 4 days; assay type: functional; conditions: time 4 day
Plasmodium berghei [4] = experiment: Antiplasmodial activity against Plasmodium berghei ANKA infected in NMRI mouse assessed as cure rate at 10 mg/kg, po QD for 4 days; assay type: functional, organism-based; conditions: time 4.0 day
In short: (§2)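 Female NMRI mice (n=3 per group, randomized, not blinded) infected with GFP-transfected P. berghei ANKA. Oral dosing once daily for 4 days in 10% DMSO/40% PEG400/50% water or HPMC suspension vehicle. Parasitaemia measured by flow cytometry on blood collected 96 h after infection. Mice watched for toxicity over 4 h post-dose each day.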

[5] = AUC in Sprague-Dawley rat at 5 mg/kg, po administered via gavage by UPLC-MS/MS analysis; assay type: ADME, organism-based; set-up: dose 5 mg/kg; conditions: in vivo; in short: as §1
[6] = Blood clearance in NMRI mouse at 1 mg/kg, iv administered as bolus dose by UPLC-MS/MS analysis; assay type: ADME, organism-based
Plasmodium berghei [7] = experiment: Antiplasmodial activity against Plasmodium berghei ANKA infected in NMRI mouse assessed as survival days at 10 mg/kg, po QD for 4 days; assay type: functional; conditions: time 4 day
[8] = Cmax in NMRI mouse at 3 mg/kg, po administered as gavage by UPLC-MS/MS analysis; assay type: ADME, organism-based; set-up: route oral, dose 3 mg/kg; conditions: in vivo
Plasmodium falciparum [9] = experiment: Antiplasmodial activity against drug resistant Plasmodium falciparum TM90C2A by [3H]hypoxanthine incorporation assay; assay type: functional, organism-based
In short: (§3)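 Strains (K1, W2, 7G8, TM90C2A, D6, V1/S resistant; NF54 sensitive) cultured by the Trager and Jensen method; EC50 determined in vitro from [3H]hypoxanthine incorporation.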

Plasmodium berghei [10] = experiment: Antiplasmodial activity against Plasmodium berghei ANKA infected in NMRI mouse assessed as reduction in parasitemia at 30 mg/kg, po QD for 4 days; assay type: functional; set-up: scale not given: the % may be the effect or the level left; conditions: time 4 day; in short: as §2
[11] = Oral bioavailability in NMRI mouse at 10 mg/kg administered via gavage by UPLC-MS/MS analysis; assay type: ADME, organism-based; conditions: in vivo
In short: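 Female NMRI mice (n=3) dosed by oral gavage as a solution at 10 mg free base/kg (10 mL/kg; vehicle 5 or 10% DMSO, 40% PEG400). Blood levels measured by UPLC-MS/MS. Parameters derived from the blood concentration-time curve.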

Plasmodium falciparum [12] = experiment: Antiplasmodial activity against drug resistant Plasmodium falciparum D6 by [3H]hypoxanthine incorporation assay; assay type: functional, organism-based; in short: as §3
[13] = Oral bioavailability in Sprague-Dawley rat at 3 mg/kg administered via gavage by UPLC-MS/MS analysis; assay type: ADME, organism-based; conditions: in vivo
In short: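 Oral gavage solution, 3 mg free base/kg (10 mL/kg; 0.5% w/v HPMC, 0.4% v/v Tween 80, 0.5% v/v benzyl alcohol), given to male Sprague Dawley rats (n=3). Blood taken at 5, 15, 30 min and 1, 2, 4, 6, 8, 24, 30 h, mixed with two volumes water, analysed by UPLC-MS/MS.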

Plasmodium falciparum [14] = experiment: Antiplasmodial activity against drug resistant Plasmodium falciparum […] [3H]hypoxanthine incorporation assay; assay type: functional, organism-based; in short: as §3
Plasmodium berghei [15] = experiment: Antiplasmodial activity against Plasmodium berghei ookinete form assessed as growth inhibition incubated for 22 hrs by GFP-based fluorescence microscopic analysis; assay type: functional, organism-based
[16] = Clearance in Sprague-Dawley rat blood at 1 mg/kg, iv administered as bolus dose by UPLC-MS/MS analysis; assay type: ADME, organism-based
In short: (§4)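 Male Sprague Dawley rats (n=3/route) received an iv bolus solution at 1 mg free base/kg (5 mL/kg; 5% DMSO in saline). Blood sampled from 5 min to 30 or 48 h post-dose, mixed with two volumes water, frozen, then analysed by UPLC-MS/MS. Parameters derived from the blood concentration-time curve.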

[17] = Half-life in Sprague-Dawley rat at 1 mg/kg, iv administered as bolus dose by UPLC-MS/MS analysis; assay type: ADME, organism-based; conditions: in vivo, 1 mg/kg; in short: as §4
Plasmodium falciparum [18] = experiment: Antiplasmodial activity against late stage (IV/V) Plasmodium falciparum NF54 gametocytes transfected with GFP-LUC assessed as growth inhibition incubated for 72 hrs by mitotracker Red-CMXROS dye based fluorescence microscopic analysis; assay type: functional, organism-based; conditions: NF54, 72 h
In short: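 NF54 pfs16-LUC-GFP stage IV–V gametocytes (10% parasitaemia, 0.1% haematocrit) exposed to compound in 0.4% DMSO, three concentrations per log, for 72 h at 37°C under 5% CO2/5% O2/90% N2. MitoTracker Red CM-H2Xros then added for 16 h and viable gametocytes counted by imaging.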

Structure (SMILES): O=C(NCCN1CCCC1)c1cc(-c2ccc(CN3CCOCC3)cc2)nc2ccc(F)cc12 [CABAMIQUINE]
- Tmax [1]: 4 h
- CLH [2]: <= 0.8 ml/min/g
- Survival (Plasmodium berghei [3]): >30 days
- Activity (Plasmodium berghei [4]): Active
- AUC [5]: 3340 ng·h/mL
- clearance [6]: 12 mL/min/kg
- Survival (Plasmodium berghei [7]): >30 days
- Cmax [8]: 90 ng/mL
- EC50 (Plasmodium falciparum [9]): 0.4 nM
- Activity (Plasmodium berghei [10]): 99.9%
- bioavailability [11]: 74%
- EC50 (Plasmodium falciparum [12]): 0.4 nM
- bioavailability [13]: 84%
- EC50 (Plasmodium falciparum [14]): 0.3 nM
- EC50 (Plasmodium berghei [15]): 5 nM
- clearance [16]: 18 mL/min/kg
- t1/2 [17]: 10 h
- EC50 (Plasmodium falciparum [18]): 24 nM
